Active and inactive are the calls of the source. No cut-off for these calls is given here.
What was measured:
[1] = target: Phosphatidylinositol 4,5-bisphosphate 3-kinase catalytic subunit gamma isoform (Homo sapiens, UniProt P48736); test: Inhibition of PI3Kgamma
[2] = target: T1, Phosphatidylinositol 4,5-bisphosphate 3-kinase catalytic subunit alpha isoform (Homo sapiens, UniProt P42336); test: Inhibition of PI3Kalpha
[3] = target: Serine/threonine-protein kinase mTOR (Homo sapiens, UniProt P42345); test: Inhibition of mTOR
MDA-MB-361 = test: Growth inhibition of human MDA-MB-361 cells after 72 hrs by celltiter assay; type: functional, cell-based; conditions: MDA-MB-361, 72 h
In short: (§1)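 Cells from ATCC, maintained at 37 °C, 5% CO2 in growth medium with 10% fetal calf serum plus penicillin/streptomycin. Seeding density set per line's growth characteristics; 96-well format. Viable cells quantified by CellTiter 96 aqueous non-radioactive colorimetric proliferation assay after 72 h compound exposure.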

[4] = target: T1, Phosphatidylinositol 4,5-bisphosphate 3-kinase catalytic subunit alpha isoform; conditions: MDA-MB-361, 10 to 30 uM
[5] = target: T1, Phosphatidylinositol 4,5-bisphosphate 3-kinase catalytic subunit alpha isoform; test: Inhibition of PI3Kalpha in human MDA-MB-361 cells assessed as reduction of phosphorylated Akt (T308) level after 4 hrs by Western blotting; type: cell-based
In short: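 Cells seeded 24 h before 4 h compound exposure in complete growth medium, washed with cold PBS, lysed in Tris-HCl pH 7.5/NaCl/EDTA/EGTA/Triton buffer with phosphatase and protease inhibitors. Lysates resolved by SDS-PAGE, blotted to nitrocellulose, probed for phospho-Akt T308, total Akt, actin; HRP secondary, chemiluminescent detection.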

[6] = Growth inhibition of human PC3MM2 cells after 72 hrs by celltiter assay; type: functional, cell-based; conditions: PC3MM2, 72 h; in short: as §1

Sequence of Phosphatidylinositol 4,5-bisphosphate 3-kinase catalytic subunit gamma isoform (P48736 whole entry, canonical isoform): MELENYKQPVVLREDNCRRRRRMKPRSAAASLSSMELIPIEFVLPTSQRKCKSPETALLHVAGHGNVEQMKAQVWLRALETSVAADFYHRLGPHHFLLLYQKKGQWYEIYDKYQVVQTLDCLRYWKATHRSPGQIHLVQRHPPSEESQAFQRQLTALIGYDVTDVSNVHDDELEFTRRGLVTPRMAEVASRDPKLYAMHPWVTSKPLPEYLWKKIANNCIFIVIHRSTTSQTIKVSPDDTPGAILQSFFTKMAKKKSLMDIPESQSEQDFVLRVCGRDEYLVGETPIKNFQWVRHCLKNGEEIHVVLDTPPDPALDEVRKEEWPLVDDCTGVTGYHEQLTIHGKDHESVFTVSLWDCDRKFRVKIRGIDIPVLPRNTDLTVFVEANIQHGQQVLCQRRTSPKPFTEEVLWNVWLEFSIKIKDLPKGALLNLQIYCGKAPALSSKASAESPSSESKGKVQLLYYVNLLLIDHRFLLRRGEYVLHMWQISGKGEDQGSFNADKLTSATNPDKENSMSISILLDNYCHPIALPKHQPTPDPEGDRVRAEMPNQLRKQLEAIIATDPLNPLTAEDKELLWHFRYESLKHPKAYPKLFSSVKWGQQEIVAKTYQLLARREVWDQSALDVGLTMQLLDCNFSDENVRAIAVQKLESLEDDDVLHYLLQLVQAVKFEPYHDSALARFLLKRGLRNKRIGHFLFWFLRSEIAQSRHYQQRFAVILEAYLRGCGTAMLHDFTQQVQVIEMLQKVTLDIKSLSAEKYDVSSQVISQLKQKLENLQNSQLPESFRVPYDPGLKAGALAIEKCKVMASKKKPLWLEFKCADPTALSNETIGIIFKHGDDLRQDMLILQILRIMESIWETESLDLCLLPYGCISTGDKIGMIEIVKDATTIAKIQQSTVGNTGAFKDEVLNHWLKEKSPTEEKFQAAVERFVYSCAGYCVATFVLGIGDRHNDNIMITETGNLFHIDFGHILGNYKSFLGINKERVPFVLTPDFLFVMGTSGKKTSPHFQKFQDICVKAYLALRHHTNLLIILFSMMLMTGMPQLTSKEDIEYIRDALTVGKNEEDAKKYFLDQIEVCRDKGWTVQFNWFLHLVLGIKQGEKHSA
T1 sequence (P42336 whole entry, canonical isoform): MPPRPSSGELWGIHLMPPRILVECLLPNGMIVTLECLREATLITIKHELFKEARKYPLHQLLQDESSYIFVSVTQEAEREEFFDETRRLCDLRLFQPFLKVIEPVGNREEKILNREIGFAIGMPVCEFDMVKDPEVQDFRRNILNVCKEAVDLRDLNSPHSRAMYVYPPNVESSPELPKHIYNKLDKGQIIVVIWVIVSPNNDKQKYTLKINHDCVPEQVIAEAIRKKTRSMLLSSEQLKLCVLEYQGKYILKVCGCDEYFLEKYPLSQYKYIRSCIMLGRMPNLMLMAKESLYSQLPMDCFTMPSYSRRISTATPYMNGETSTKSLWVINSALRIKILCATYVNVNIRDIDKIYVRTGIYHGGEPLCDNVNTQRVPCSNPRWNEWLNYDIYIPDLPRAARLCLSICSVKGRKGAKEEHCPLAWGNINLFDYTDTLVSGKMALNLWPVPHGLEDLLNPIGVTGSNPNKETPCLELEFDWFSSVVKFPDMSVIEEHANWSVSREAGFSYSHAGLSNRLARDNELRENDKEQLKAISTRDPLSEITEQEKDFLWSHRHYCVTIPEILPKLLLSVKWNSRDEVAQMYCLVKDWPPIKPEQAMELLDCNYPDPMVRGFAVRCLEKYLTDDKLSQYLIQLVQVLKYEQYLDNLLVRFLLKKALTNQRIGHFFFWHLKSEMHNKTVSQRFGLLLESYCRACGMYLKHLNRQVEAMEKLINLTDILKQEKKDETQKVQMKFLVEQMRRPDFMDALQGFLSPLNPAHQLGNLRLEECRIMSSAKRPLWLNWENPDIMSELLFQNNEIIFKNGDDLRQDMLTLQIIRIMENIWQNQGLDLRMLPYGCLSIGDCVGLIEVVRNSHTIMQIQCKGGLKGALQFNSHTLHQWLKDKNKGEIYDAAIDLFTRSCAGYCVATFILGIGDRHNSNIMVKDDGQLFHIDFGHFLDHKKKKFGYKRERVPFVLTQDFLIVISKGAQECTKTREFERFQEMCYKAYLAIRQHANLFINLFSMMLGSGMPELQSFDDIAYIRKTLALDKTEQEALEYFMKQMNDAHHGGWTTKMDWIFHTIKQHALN

SMILES	IC50 [1]	IC50 [2]	IC50 [3]	IC50 (MDA-MB-361)	inhibition [4]	IC50 [5]	IC50 [6]
Oc1cccc(-c2nc(N3CCOCC3)c3ncn(C4CCN(Cc5ccc(N6CCOCC6)nc5)CC4)c3n2)c1	368 nM	40 nM	152 nM	–	–	–	–
CC(=O)N1CCC(n2cnc3c(N4CCOCC4)nc(-c4cccc(CO)c4)nc32)CC1	1380 nM	189 nM	–	–	–	–	–
COc1ccc(CN2CCC(n3cnc4c(N5CCOCC5)nc(-c5cccc(O)c5)nc43)CC2)cn1	306 nM	55 nM	–	–	–	–	–
Oc1cccc(-c2nc(N3CCOCC3)c3ncn(C4CCN(Cc5ccccc5)CC4)c3n2)c1	10000 nM	75 nM	–	–	–	–	–
OCc1cccc(-c2nc(N3CCOCC3)c3ncn(C4CCN(Cc5ccc(F)cc5)CC4)c3n2)c1	594 nM	70 nM	–	–	–	–	–
Oc1cccc(-c2nc(N3CCOCC3)c3nc[nH]c3n2)c1	2340 nM	150 nM	1650 nM	–	–	–	–
Oc1cccc(-c2nc(N3CCOCC3)c3ncn(C4CCN(Cc5cncc(Cl)c5)CC4)c3n2)c1	341 nM	37 nM	200 nM	–	–	–	–
Oc1cccc(-c2nc(N3CCOCC3)c3ncn(C4CCN(Cc5cccnc5)CC4)c3n2)c1	583 nM	66 nM	–	–	–	–	–
OCc1cccc(-c2nc(N3CCOCC3)c3ncn(C4CCN(Cc5ccccn5)CC4)c3n2)c1	776 nM	65 nM	–	–	–	–	–
OCc1cccc(-c2nc(N3CCOCC3)c3ncn(C4CCN(Cc5ccccc5F)CC4)c3n2)c1	1100 nM	42 nM	–	–	–	–	–
OCc1cccc(-c2nc(N3CCOCC3)c3ncn(C4CCN(c5ccc(F)cc5F)CC4)c3n2)c1	640 nM	44 nM	2050 nM	–	–	–	–
OCc1cccc(-c2nc(N3CCOCC3)c3ncn(C4CCNCC4)c3n2)c1	683 nM	57 nM	–	–	–	–	–
CN(C)CCCOc1ccc(CN2CCC(n3cnc4c(N5CCOCC5)nc(-c5cccc(CO)c5)nc43)CC2)cc1	265 nM	16 nM	–	685 nM	Active	300 nM	512 nM

Molecules with a lower IC50 [1], results first:

IC50 [1]	IC50 [2]	IC50 [3]	IC50 (MDA-MB-361)	inhibition [4]	IC50 [5]	SMILES	IC50 [6]
223 nM	23 nM	–	–	–	–	OCc1cccc(-c2nc(N3CCOCC3)c3ncn(C4CCN(Cc5ccc(-c6ccncc6)cc5)CC4)c3n2)c1	–
44 nM	14 nM	–	–	–	–	Oc1cncc(-c2nc(N3CCOCC3)c3ncn(C4CCNCC4)c3n2)c1	–
61 nM	94 nM	–	–	–	–	Oc1cncc(-c2nc(N3CCOCC3)c3ncn(C4CCN(Cc5ccc(F)nc5)CC4)c3n2)c1	–
119 nM	16 nM	–	–	–	–	Oc1cncc(-c2nc(N3CCOCC3)c3ncn(C4CCN(Cc5ccc(Cl)cc5)CC4)c3n2)c1	–
133 nM	64 nM	950 nM	–	–	–	Oc1cccc(-c2nc(N3CCOCC3)c3ncn(C4CCNCC4)c3n2)c1	–
204 nM	42 nM	–	–	–	–	Cc1ccc(CN2CCC(n3cnc4c(N5CCOCC5)nc(-c5cncc(O)c5)nc43)CC2)cc1	–
47 nM	11 nM	–	–	–	–	Oc1cncc(-c2nc(N3CCOCC3)c3nc[nH]c3n2)c1	–
